Assay results pooled from the literature.
Lines come from different studies, so protocols differ.
Target: RAC-alpha serine/threonine-protein kinase (AKT1, Homo sapiens, UniProt P31749)

SMILES | effect on | action | method | concentration | endpoint | result
Cn1cc(-c2cccc(N3CCc4c(sc5c4CC(C)(C)C5)C3=O)c2CO)cc(Nc2ccncn2)c1=O | enzyme activity | inhibitor | – | 1 µM | inhibition | 4%
Cn1cncc1[C@](O)(COc1ccc(C#N)cc1-c1ccc(OC(F)(F)F)cc1)c1ccc(C#N)cc1 | cell-free assay | – | competition with immobilised ligand | 1 µM | remaining binding | 84%
COc1ncccc1-c1cnn2ccc(N3CCN(C(=O)OC(C)C)CC3)nc12 | binding | – | competition with immobilised ligand | 1 µM | remaining binding | 100%
CC(C)(C)c1cc(C=C(C#N)C#N)cc(Br)c1O | enzyme activity | inhibitor | – | 0.5 µM | remaining activity | 108%
Cn1cc(-c2cc(F)cc(N3CCn4c(cc5c4CCCC5)C3=O)c2CO)cc(Nc2ccc(N3CCN(C4COC4)CC3)cn2)c1=O | enzyme activity | inhibitor | – | 0.1 µM | inhibition | 5%
Cc1nn(C)cc1-c1nc2c(N3CCN(Cc4ccc(Cl)cc4)CC3)c(Cl)cnc2[nH]1 | binding | – | competition with immobilised ligand | 1 µM | remaining binding | 100%
C#Cc1n[nH]c2c(-c3cn([C@@H](C)c4ccccc4)c(=O)[nH]c3=O)cc(F)cc12 | enzyme activity | inhibitor | – | 0.1 µM | inhibition | 1.4%
O=C(NCc1ncc(C(F)(F)F)cc1Cl)c1ccc2c(c1)C1(CCS(=O)(=O)CC1)[C@H](C1CC1)N2S(=O)(=O)c1ccc(F)cc1 | cell-free assay | – | competition with immobilised ligand | 1 µM | remaining binding | 96%
C#Cc1n[nH]c2c(-c3cn(C(C)c4ccccn4)c(=O)[nH]c3=O)cc(F)cc12 (stereo not drawn) | enzyme activity | inhibitor | – | 1 µM | inhibition | 3.7%
O=c1[nH]c2ccccc2n1C1CCN(Cc2ccc(-c3[nH]c4cc5ncnc5cc4nc3-c3ccccc3)cc2)CC1 | cell-free assay | – | – | 0.5 µM | remaining signal | 114%
COc1cc(Nc2ncc(F)c(Nc3ccc4c(n3)NC(=O)C(C)(C)O4)n2)cc(OC)c1OC | binding | – | competition with immobilised ligand | 10 µM | inhibition | 0%
Nc1ncc(-c2nc(N3CCOCC3)nc(N3CCOCC3)n2)c(C(F)F)n1 | binding | – | competition with immobilised ligand | 10 µM | remaining binding | 94%
